The species entered for data set [1] is Homo sapiens. The data set can be described thus: Selectivity ratio of IC50 for human CYP11B1 to IC50 for human CYP11B2. The method, boiled down: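 Ratio of IC50 values from V79 MZh cell assays for human CYP11B1 and CYP11B2, IC50 CYP11B1/IC50 CYP11B2. Both assays used [4-14C]-11-deoxycorticosterone, 100 nM, inhibitor at ≥3 concentrations and HPTLC/phosphoimager readout of conversion.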

Data set [2] deals with T1, Cytochrome P450 11B1, mitochondrial (Homo sapiens, UniProt P15538).
T1 sequence (P15538 whole entry): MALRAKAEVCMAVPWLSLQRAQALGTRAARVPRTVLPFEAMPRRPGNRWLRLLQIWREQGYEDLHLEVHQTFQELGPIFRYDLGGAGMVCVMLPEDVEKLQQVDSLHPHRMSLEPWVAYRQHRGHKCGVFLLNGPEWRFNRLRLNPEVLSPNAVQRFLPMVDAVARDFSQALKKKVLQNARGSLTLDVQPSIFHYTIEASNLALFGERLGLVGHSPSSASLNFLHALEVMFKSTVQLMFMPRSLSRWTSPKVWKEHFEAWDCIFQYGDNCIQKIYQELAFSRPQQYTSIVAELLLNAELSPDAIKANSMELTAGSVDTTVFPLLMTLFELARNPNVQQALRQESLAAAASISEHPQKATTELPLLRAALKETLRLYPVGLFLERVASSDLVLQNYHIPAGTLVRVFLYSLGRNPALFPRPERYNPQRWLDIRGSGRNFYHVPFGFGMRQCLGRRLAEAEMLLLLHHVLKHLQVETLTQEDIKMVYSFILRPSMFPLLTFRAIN
The data set can be described thus: Inhibition of human CYP11B1 expressed in hamster V79 MZh cells assessed as conversion of [4-14C]-11-deoxycorticosterone substrate by HPTLC assay. The data set is classed as cell-based. The method, boiled down:
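V79 MZh hamster fibroblasts stably expressing human CYP11B1 or CYP11B2 incubated with [4-14C]-11-deoxycorticosterone, 100 nM, plus inhibitor at ≥3 concentrations. Reaction stopped with ethyl acetate, steroids extracted into the organic phase, and substrate conversion quantified by HPTLC with phosphoimaging. IC50 is the mean of at least three experiments.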

Data set [3] deals with T2, Cytochrome P450 11B2, mitochondrial (Homo sapiens, UniProt P19099).
T2 sequence (P19099 whole entry): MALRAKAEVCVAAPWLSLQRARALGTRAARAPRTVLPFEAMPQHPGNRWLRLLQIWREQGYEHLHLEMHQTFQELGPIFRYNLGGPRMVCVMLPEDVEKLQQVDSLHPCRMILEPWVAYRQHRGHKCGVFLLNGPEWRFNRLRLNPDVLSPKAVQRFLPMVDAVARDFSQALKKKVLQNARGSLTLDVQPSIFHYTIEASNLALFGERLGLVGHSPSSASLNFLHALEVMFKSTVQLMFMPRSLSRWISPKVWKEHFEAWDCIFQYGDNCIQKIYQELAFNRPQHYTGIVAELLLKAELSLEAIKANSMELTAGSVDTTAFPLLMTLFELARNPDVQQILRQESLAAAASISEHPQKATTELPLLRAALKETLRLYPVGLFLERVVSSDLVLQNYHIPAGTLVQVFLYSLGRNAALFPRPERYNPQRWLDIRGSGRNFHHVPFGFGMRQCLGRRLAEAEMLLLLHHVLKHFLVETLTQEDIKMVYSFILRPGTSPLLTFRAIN
The data set can be described thus: Inhibition of human CYP11B2 expressed in hamster V79 MZh cells assessed as conversion of [4-14C]-11-deoxycorticosterone substrate at 500 nM by HPTLC assay. The data set is classed as cell-based. Particulars: V79MZh. The method, boiled down: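 V79 MZh cells expressing human CYP11B2 given [4-14C]-11-deoxycorticosterone, 100 nM, with inhibitor at a single 500 nM concentration. Ethyl acetate extraction, then HPTLC/phosphoimager readout of conversion. Percent inhibition is the mean of at least three experiments.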

Data set [4] has as its target T2, Cytochrome P450 11B2, mitochondrial. The data set can be described thus: Inhibition of human CYP11B2 expressed in hamster V79 MZh cells assessed as conversion of [4-14C]-11-deoxycorticosterone substrate by HPTLC assay. Format: cell-based. The method, boiled down:
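Hamster V79 MZh fibroblasts expressing human CYP11B2 incubated with [4-14C]-11-deoxycorticosterone (100 nM) and inhibitor at ≥3 concentrations; reaction stopped with ethyl acetate, steroids extracted after shaking and centrifugation (10000g, 2 min). Substrate conversion read by HPTLC with phosphoimaging.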

The target of data set [5] is T3, CYP17 (Homo sapiens, UniProt P05093).
T3 sequence (P05093 whole entry): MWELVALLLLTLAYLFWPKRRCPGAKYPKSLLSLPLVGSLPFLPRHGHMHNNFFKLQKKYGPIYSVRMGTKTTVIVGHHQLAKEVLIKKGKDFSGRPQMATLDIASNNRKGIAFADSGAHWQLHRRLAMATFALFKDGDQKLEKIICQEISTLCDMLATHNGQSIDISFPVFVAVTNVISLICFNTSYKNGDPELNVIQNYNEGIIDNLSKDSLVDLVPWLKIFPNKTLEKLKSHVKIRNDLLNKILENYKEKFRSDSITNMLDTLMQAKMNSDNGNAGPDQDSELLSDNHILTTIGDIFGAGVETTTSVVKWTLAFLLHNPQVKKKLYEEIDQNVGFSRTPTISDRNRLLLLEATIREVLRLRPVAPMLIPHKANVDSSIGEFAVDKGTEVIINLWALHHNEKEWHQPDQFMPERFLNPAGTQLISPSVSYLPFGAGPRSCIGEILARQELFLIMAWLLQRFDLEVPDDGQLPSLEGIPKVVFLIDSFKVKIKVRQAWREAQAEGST
The data set can be described thus: Inhibition of human CYP17 expressed in Escherichia coli using progesterone substrate at 2 uM. Particulars: recombinant human CYP17 expressed in Escherichia coli, probe progesterone. In short, it runs like this: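 50000g sediment of E. coli homogenate recombinantly expressing human CYP17. Progesterone substrate at 25 μM, inhibitor tested at 2 μM.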

For 23 molecules, Ratio IC50, IC50 and inhibition results are on record in ChEMBL document CHEMBL1765045, “Fine-tuning the selectivity of aldosterone synthase inhibitors: structure-activity and structure-selectivity insights from studies of heteroaryl substituted 1,2,5,6-tetrahydropyrrolo[3,2,1-ij]quinolin-4-one derivatives” (J Med Chem, 2011).

The term IC50 denotes the concentration that inhibits the measured activity by half. Broadly, the inhibition is how much of the control response was suppressed.

With `O=C1CCc2cc(-c3cncc(-c4ccccc4F)c3)cc3c2N1CC3`, in data set [1], the Ratio IC50 worked out at 61. For the same molecule, the IC50 in data set [2] worked out at 43 nM; in data set [4] it was 0.7 nM. In data set [3], the inhibition at 0.5 µM came to 92%.

On to `O=C1CCc2cc(-c3cncc(-c4cc(F)cc(F)c4)c3)cc3c2N1CC3`, for which the 50% inhibitory concentration (IC50) in data set [2] turned out to be 1750 nM; in data set [4] it was 18 nM. Besides, the inhibition at 0.5 µM in data set [3] is 81%.

Take `O=C1CCc2cc(-c3cncc(-c4cccc(OC(F)(F)F)c4)c3)cc3c2N1CC3`: the IC50 was 2060 nM in data set [2] and 16 nM in data set [4]. Further, in data set [3], the inhibition at 0.5 µM worked out at 92%.

Take `O=C1CCc2cc(-c3cncc(F)c3)cc3c2N1CC3`: the IC50 in data set [2] was found to be 1290 nM; in data set [4], 4.4 nM. Also, the inhibition at 2 µM in data set [5] is below 5%. Moreover, the inhibition at 0.5 µM in data set [3] worked out at 97%.

Turning to `O=C1CCc2cc(-c3cncc(-c4ccccc4)c3)cc3c2N1CC3`, the Ratio IC50 in data set [1] worked out at 45. Besides, the IC50 in data set [2] was 58 nM; in data set [4] it was 1.3 nM. Moreover, the inhibition at 0.5 µM in data set [3] stood at 97%.

In the case of `O=C1CCc2cc(-c3cncc(O)c3)cc3c2N1CC3`, the IC50 in data set [2] stood at 2040 nM; in data set [4], 4.3 nM. Also, in data set [3], the inhibition at 0.5 µM stood at 94%.

Turning to `O=C1CCc2cc(-c3cncc(-c4ccc(F)c(F)c4)c3)cc3c2N1CC3`, the concentration for half-maximal inhibition (IC50) in data set [2] turned out to be 496 nM; in data set [4] it was 2.3 nM. In data set [5], the inhibition at 2 µM was below 5%. Also, the inhibition at 0.5 µM in data set [3] amounted to 89%.

As for `O=C1CCc2cc(-c3cncnc3)cc3c2N1CC3`, the values for the half-maximal inhibitory concentration (IC50) in data set [2] and in data set [4] were 28500 nM and 56 nM, respectively. The inhibition at 2 µM in data set [5] was determined as 5%. In data set [3], the inhibition at 0.5 µM is 81%.

For the molecule `COc1ccc(-c2cncc(-c3cc4c5c(c3)CCN5C(=O)CC4)c2)cc1`, the results for the IC50 in data set [2] and in data set [4] were 21 nM and 1.4 nM, respectively. In addition, the inhibition at 0.5 µM in data set [3] came to 95%.

On to `O=C1CCc2cc(-c3cncc(-c4cccc(O)c4)c3)cc3c2N1CC3`, for which the 50% inhibitory concentration (IC50) amounted to 44 nM in data set [2] and 1.2 nM in data set [4]. Further, the inhibition at 0.5 µM in data set [3] was determined as 92%.

Turning to `CC(C)Oc1cncc(-c2cc3c4c(c2)CCN4C(=O)CC3)c1`, the IC50 in data set [2] worked out at 103 nM; in data set [4] it was 2.2 nM. The inhibition at 0.5 µM in data set [3] is 96%.

For `COc1ccccc1-c1cncc(-c2cc3c4c(c2)CCN4C(=O)CC3)c1`, the IC50 was 128 nM in data set [2] and 2.4 nM in data set [4]. Further, the inhibition at 0.5 µM in data set [3] turned out to be 86%.

Regarding `O=C1CCc2cc(-c3cncc(-c4cccc(C(F)(F)F)c4)c3)cc3c2N1CC3`, the IC50 in data set [2] stood at 4650 nM; in data set [4], 33 nM. In addition, the inhibition at 0.5 µM in data set [3] came to 80%.

As for `O=C1CCc2cc(-c3cncc(-c4cc(F)ccc4F)c3)cc3c2N1CC3`, the IC50 in data set [2] came to 183 nM; in data set [4], 3.6 nM. Also, the inhibition at 0.5 µM in data set [3] worked out at 80%.

On to `S=C1CCc2cc(-c3cccnc3)cc3c2N1CC3`, for which the half-maximal inhibitory concentration (IC50) stood at 333 nM in data set [2] and 1.2 nM in data set [4]. In data set [5], the inhibition at 2 µM was found to be 11%. Also, in data set [3], the inhibition at 0.5 µM was found to be 96%.

Consider `O=C1CCc2cc(-c3cncc4ccccc34)cc3c2N1CC3`, for which the 50% inhibitory concentration (IC50) in data set [2] is 13 nM; in data set [4], 0.2 nM. In addition, in data set [5], the inhibition at 2 µM came out at 6%. Besides, the inhibition at 0.5 µM in data set [3] amounted to 98%.

`O=C1CCc2cc(-c3ccncc3)cc3c2N1CC3`: the inhibition at 0.5 µM in data set [3] was determined as 7%.

In the case of `CC1(C)CC(=O)N2CCc3cc(-c4cccnc4)cc1c32`, the inhibition at 0.5 µM in data set [3] came out at 48%.

Consider `O=C1CCc2cc(-c3cncc(-c4ccc(F)cc4)c3)cc3c2N1CC3`, for which the IC50 in data set [2] came to 40 nM; in data set [4], 0.9 nM. Also, the inhibition at 0.5 µM in data set [3] was found to be 96%.

Consider `O=C1CCc2cc(-n3ccnc3)cc3c2N1CC3`, for which the figures for the IC50 in data set [2] and in data set [4] were 2080 nM and 89 nM, respectively. For the same molecule, the inhibition at 0.5 µM in data set [3] came out at 87%.

With `CCOc1cncc(-c2cc3c4c(c2)CCN4C(=O)CC3)c1`, the Ratio IC50 in data set [1] worked out at 158. In addition, the 50% inhibitory concentration (IC50) in data set [2] came out at 158 nM; in data set [4], 1 nM. Besides, the inhibition at 0.5 µM in data set [3] came out at 92%.

`COc1cccc(-c2cncc(-c3cc4c5c(c3)CCN5C(=O)CC4)c2)c1`: the Ratio IC50 in data set [1] came to 299. In addition, the figures for the IC50 in data set [2] and in data set [4] were 1370 nM and 4.6 nM, respectively. Besides, the inhibition at 2 µM in data set [5] was below 5%. Moreover, the inhibition at 0.5 µM in data set [3] is 86%.

For `O=C1CCc2cc(-c3cncc(C(F)(F)F)c3)cc3c2N1CC3`, the half-inhibitory concentration (IC50) is 141 nM in data set [2] and 5.9 nM in data set [4]. For the same molecule, the inhibition at 0.5 µM in data set [3] came to 96%.
